In brackets after ≈: the same amount, converted by molar mass.
Assays:
[1] = target: Histone-lysine N-methyltransferase EZH2 (Homo sapiens, UniProt Q15910); test: Inhibition of EZH2 in human KARPAS422 cells assessed as reduction in H3K27me3 level after 72 hrs by ELISA
[2] = target: Histone-lysine N-methyltransferase EZH2 (Homo sapiens, UniProt Q15910, Y641N); test: Inhibition of EZH2 Y641N mutant (unknown origin) using oligonucleosomes as substrate after 60 mins in presence of [3H]SAM by scintillation counting analysis
Chain of Histone-lysine N-methyltransferase EZH2 (Homo sapiens, UniProt Q15910, Y641N) (Q15910 whole entry Y641N): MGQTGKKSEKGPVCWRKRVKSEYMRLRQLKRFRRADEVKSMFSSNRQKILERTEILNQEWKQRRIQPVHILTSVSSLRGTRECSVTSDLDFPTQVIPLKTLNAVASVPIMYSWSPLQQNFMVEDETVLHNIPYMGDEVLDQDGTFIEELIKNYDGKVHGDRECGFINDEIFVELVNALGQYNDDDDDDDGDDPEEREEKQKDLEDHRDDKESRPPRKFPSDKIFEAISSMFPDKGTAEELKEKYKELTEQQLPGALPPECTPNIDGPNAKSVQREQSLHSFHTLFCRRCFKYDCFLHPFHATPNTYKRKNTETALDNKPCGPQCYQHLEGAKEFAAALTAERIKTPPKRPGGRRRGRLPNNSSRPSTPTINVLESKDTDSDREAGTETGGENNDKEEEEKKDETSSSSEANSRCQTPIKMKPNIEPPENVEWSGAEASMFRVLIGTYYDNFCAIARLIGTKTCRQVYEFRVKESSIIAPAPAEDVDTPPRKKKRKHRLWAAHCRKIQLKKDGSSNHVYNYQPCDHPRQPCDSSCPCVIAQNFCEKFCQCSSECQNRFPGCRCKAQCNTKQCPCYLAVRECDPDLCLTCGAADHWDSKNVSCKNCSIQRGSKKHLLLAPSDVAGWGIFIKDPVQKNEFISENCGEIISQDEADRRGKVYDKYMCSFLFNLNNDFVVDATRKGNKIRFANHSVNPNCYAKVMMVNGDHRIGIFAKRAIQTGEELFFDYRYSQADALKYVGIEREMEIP

KARPAS-422 = test: Antiproliferative activity against human KARPAS422 cells after 72 hrs by resazurin assay; assay type: functional, cell-based
[3] = (§1) Intrinsic clearance in human liver microsomes assessed per mg protein at 1 uM preincubated for 10 mins followed by NADPH addition measured after 45 mins by LC-MS/MS analysis; assay type: ADME, microsome; conditions: liver microsomes, read-out: CLH
Procedure, shortened: (§2)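 Test compound (1 μM) with pooled liver microsomes (0.8 mg/mL protein) in 100 mM potassium phosphate pH 7.4, 10 min preincubation, started with 2 mM NADPH, 45 min at 37 °C, in triplicate. Samples quenched with cold methanol containing buspirone internal standard, analysed by LC−MS/MS. CLint derived from t1/2 of parent loss (log-linear slope).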

[4] = Kinetic solubility of the compound; assay type: physicochemical; conditions: for solubility kinetic: read-out: Kinetic_solubility
[5] = Passive permeability in MDCK cells at 2 uM after 90 mins by LC-MS/MS analysis; assay type: ADME, cell-based, Canis lupus familiaris; conditions: dog; for Papp at […], 2 µM: MDCK, read-out: permeability; for permeability: mdck, 2 µM
Procedure, shortened: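 Low-efflux MDCK cells (MDCK-LE) on 96-well inserts, used on day 4. Monodirectional transport of 2 μM drug in transport buffer with 0.1% DMSO at 37 °C. Donor and receiver sampled at 0 and 90 min for LC−MS/MS. Donor pH 6.5 and 7.4, receiver pH 7.4.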

[6] = Lipophilicity, log D of the compound at pH 7.4; conditions: buffer
Liver = test: as §1; assay type: ADME, microsome; conditions: microsomes, 0.75 h, 1 µM; procedure, shortened: as §2

Chain of Histone-lysine N-methyltransferase EZH2 (Homo sapiens, UniProt Q15910) (Q15910 whole entry): as the sequence (Q15910 whole entry Y641N) above, with N641Y counted along it

Row | IC50 [1] | Ki [2] | IC50 (KARPAS-422; Homo sapiens, KARPAS-422, 72 h) | microsomal CLint at 1 µM [3] | solubility kinetic [4] | Papp at […], 2 µM [5] | logD ([6]; pH 7.4, logD) | IC50 (KARPAS-422; karpas-422) | microsomal CLint (Liver) | Kinetic_solubility [4] | permeability [5] | logD ([6]; pH 7.4) | Compound
1 | 0.01 µM | 0.00024 µM | 0.015 µM | 21.3 µL/min/mg | 570 µM (≈ 265 µg/mL) | 2.9 ×10⁻⁶ cm/s | 2 | – | – | – | – | – | Cc1cc(C)c(CN2CCc3c(Cl)cc([C@H](CO)[C@H]4CCOC4)c(Cl)c3C2=O)c(=O)[nH]1
2 | – | – | – | 50.3 µL/min/mg | – | – | – | 1.62 µM | – | 498 µM | 8.1 ×10⁻⁶ cm/s | – | COC(c1cc(Cl)c2c(c1Cl)C(=O)N(Cc1c(C)cc(C)[nH]c1=O)CC2)C1CCN(C(C)=O)CC1 (single isomer, unassigned; (-))
3 | 1.04 µM | 0.26 µM | 1.5 µM | 12.4 µL/min/mg | 143 µM (≈ 58.5 µg/mL) | 15 ×10⁻⁶ cm/s | 2.5 | – | – | – | – | – | Cc1cc(C)c(CN2CCc3c(Cl)cc([C@@H](C)CO)c(Cl)c3C2=O)c(=O)[nH]1
4 | 1.31 µM | 0.53 µM | – | 78.3 µL/min/mg | – | – | – | 2.26 µM | – | 519 µM | 7.9 ×10⁻⁶ cm/s | 2.8 | COC(c1cc(Cl)c2c(c1Cl)C(=O)N(Cc1c(C)cc(C)[nH]c1=O)CC2)C1CCN(C2COC2)CC1 (single isomer, unassigned; (-))
5 | 0.749 µM | 0.07 µM | – | 23 µL/min/mg | – | – | – | 3.14 µM | – | 513 µM | 7.1 ×10⁻⁶ cm/s | 2.3 | COC(c1cc(Cl)c2c(c1Cl)C(=O)N(Cc1c(C)cc(C)[nH]c1=O)CC2)C1CCN(C(=O)CO)CC1 (single isomer, unassigned; (-))
6 | – | – | – | 22.7 µL/min/mg | – | – | – | 2.49 µM | – | 481 µM | 8.6 ×10⁻⁶ cm/s | – | Cc1cc(C)c(CN2CCc3c(Cl)cc(C(CO)c4ccon4)c(Cl)c3C2=O)c(=O)[nH]1 (stereo in doubt; (-)-21b)
7 | 2.91 µM | 1.26 µM | 3.95 µM | 25.3 µL/min/mg | 537 µM (≈ 250 µg/mL) | 3 ×10⁻⁶ cm/s | 2 | – | – | – | – | – | Cc1cc(C)c(CN2CCc3c(Cl)cc([C@@H](CO)[C@@H]4CCOC4)c(Cl)c3C2=O)c(=O)[nH]1
8 | 0.065 µM | 0.008 µM | 0.27 µM | 119 µL/min/mg | 44 µM (≈ 18.6 µg/mL) | – | – | – | – | – | 13.5 ×10⁻⁶ cm/s | – | CCC(OC)c1cc(Cl)c2c(c1Cl)C(=O)N(Cc1c(C)cc(C)[nH]c1=O)CC2 (single isomer, unassigned; (-))
9 | 0.041 µM | 0.01 µM | 0.057 µM | 37.6 µL/min/mg | 400 µM (≈ 186 µg/mL) | 14.6 ×10⁻⁶ cm/s | 2.4 | – | – | – | – | – | Cc1cc(C)c(CN2CCc3c(Cl)cc([C@H](CO)[C@@H]4CCCO4)c(Cl)c3C2=O)c(=O)[nH]1
10 | – | – | – | – | – | – | – | 0.25 µM | 12.6 µL/min/mg | 453 µM | 1.1 ×10⁻⁶ cm/s | – | COc1cc(C)[nH]c(=O)c1CN1CCc2c(Cl)cc(C(OC)C3CCN(C(=O)CO)CC3)c(Cl)c2C1=O (single isomer, unassigned; (-))
11 | 1.46 µM | 0.31 µM | – | 130 µL/min/mg | – | – | – | 1.15 µM | – | 57.2 µM | 16.5 ×10⁻⁶ cm/s | 3.5 | COC(c1cc(Cl)c2c(c1Cl)C(=O)N(Cc1c(C)cc(C)[nH]c1=O)CC2)C1CCOCC1 (single isomer, unassigned; (-))
12 | 0.075 µM | 0.016 µM | 0.467 µM | 17 µL/min/mg | 543 µM (≈ 254 µg/mL) | 6.8 ×10⁻⁶ cm/s | 1.6 | – | – | – | – | – | COc1cc(C)[nH]c(=O)c1CN1CCc2c(Cl)cc([C@@H](OC)C3COC3)c(Cl)c2C1=O
13 | – | – | – | 190 µL/min/mg | 49 µM (≈ 20.1 µg/mL) | – | – | 0.696 µM | – | – | 37.6 ×10⁻⁶ cm/s | 3.4 | COC(C)c1cc(Cl)c2c(c1Cl)C(=O)N(Cc1c(C)cc(C)[nH]c1=O)CC2 (single isomer, unassigned; (+))
14 | – | – | – | – | – | – | – | 0.97 µM | 15 µL/min/mg | 415 µM | 5.7 ×10⁻⁶ cm/s | – | COC(c1cc(Cl)c2c(c1Cl)C(=O)N(Cc1c(C)cc(C)[nH]c1=O)CC2)C1CCS(=O)(=O)CC1 (single isomer, unassigned; (-))
15 | 0.682 µM | 0.014 µM | – | 67.6 µL/min/mg | 443 µM (≈ 188 µg/mL) | – | – | 0.502 µM | – | – | 10.9 ×10⁻⁶ cm/s | 2.9 | CCC(CO)c1cc(Cl)c2c(c1Cl)C(=O)N(Cc1c(C)cc(C)[nH]c1=O)CC2 (stereo in doubt; (-)-5b)
16 | 0.391 µM | 0.092 µM | – | 75 µL/min/mg | – | – | – | 0.269 µM | – | 505 µM | 8.2 ×10⁻⁶ cm/s | 2.4 | COc1cc(C)[nH]c(=O)c1CN1CCc2c(Cl)cc(C(OC)C3CCOC3)c(Cl)c2C1=O (single isomer, unassigned; form 2)
17 | 1.57 µM | 0.135 µM | 1.22 µM | 70.3 µL/min/mg | 550 µM (≈ 256 µg/mL) | 4.3 ×10⁻⁶ cm/s | 2.1 | – | – | – | – | – | Cc1cc(C)c(CN2CCc3c(Cl)cc([C@@H](CO)[C@@H]4CCCO4)c(Cl)c3C2=O)c(=O)[nH]1
18 | 0.253 µM | 0.35 µM | – | 168 µL/min/mg | – | – | – | 0.559 µM | – | 512 µM | 4.8 ×10⁻⁶ cm/s | 2.2 | COc1cc(C)[nH]c(=O)c1CN1CCc2c(Cl)cc(C(OC)C3(C)COC3)c(Cl)c2C1=O (stereo in doubt; (-)-24b)

Continued, compound first:

Row | Compound | IC50 [1] | Ki [2] | IC50 (KARPAS-422; Homo sapiens, KARPAS-422, 72 h) | microsomal CLint at 1 µM [3] | solubility kinetic [4] | Papp at […], 2 µM [5] | logD ([6]; pH 7.4, logD) | IC50 (KARPAS-422; karpas-422) | microsomal CLint (Liver) | Kinetic_solubility [4] | permeability [5] | logD ([6]; pH 7.4)
19 | Cc1cc(C)c(CN2CCc3c(Cl)cc([C@H](CO)[C@H]4CCCO4)c(Cl)c3C2=O)c(=O)[nH]1 | 0.04 µM | 0.008 µM | 0.063 µM | 51.6 µL/min/mg | 430 µM (≈ 200 µg/mL) | 4.1 ×10⁻⁶ cm/s | 2.1 | – | – | – | – | –
20 | COc1cc(C)[nH]c(=O)c1CN1CCc2c(Cl)cc(C(OC)C3CCOC3)c(Cl)c2C1=O (single isomer, unassigned; form 1) | 0.11 µM | 0.042 µM | – | – | – | – | – | 0.113 µM | 97.2 µL/min/mg | 521 µM | 8.4 ×10⁻⁶ cm/s | –
21 | COc1cc(C)[nH]c(=O)c1CN1CCc2c(Cl)cc(-c3c(C)noc3C)c(Cl)c2C1=O | 0.008 µM | 0.00015 µM | 0.027 µM | 70 µL/min/mg | 384 µM (≈ 178 µg/mL) | 11 ×10⁻⁶ cm/s | 2.7 | – | – | – | – | –
22 | COC(c1cc(Cl)c2c(c1Cl)C(=O)N(Cc1c(C)cc(C)[nH]c1=O)CC2)C1CCN(C)CC1 (single isomer, unassigned; (-)) | 1.13 µM | 0.26 µM | – | < 13.4 µL/min/mg | – | – | – | 2.32 µM | – | 499 µM | 2.3 ×10⁻⁶ cm/s | 1.5
23 | Cc1cc(C)c(CN2CCc3c(Cl)cc(C(CO)C4CCOC4)c(Cl)c3C2=O)c(=O)[nH]1 (stereo in doubt) | 1.01 µM | 0.15 µM | – | 20 µL/min/mg | 522 µM (≈ 243 µg/mL) | – | – | 1.04 µM | – | – | 2.7 ×10⁻⁶ cm/s | –
24 | COC(c1cc(Cl)c2c(c1Cl)C(=O)N(Cc1c(C)cc(C)[nH]c1=O)CC2)C1CCOC1 (single isomer, unassigned; (-)) | 1.1 µM | 0.13 µM | – | 136 µL/min/mg | 415 µM (≈ 193 µg/mL) | – | – | 0.175 µM | – | – | 18.4 ×10⁻⁶ cm/s | –
25 | Cc1cc(C)c(CN2CCc3c(Cl)cc([C@@H](CO)[C@H]4CCCO4)c(Cl)c3C2=O)c(=O)[nH]1 | 1.02 µM | 0.11 µM | 0.535 µM | 43 µL/min/mg | 576 µM (≈ 268 µg/mL) | 8.5 ×10⁻⁶ cm/s | 2.5 | – | – | – | – | –
26 | Cc1cc(C)c(CN2CCc3c(Cl)cc(C(CO)C4CCOCC4)c(Cl)c3C2=O)c(=O)[nH]1 (stereo in doubt; (+)-8b) | 14.8 µM | 3.27 µM | – | 34.7 µL/min/mg | 496 µM (≈ 238 µg/mL) | – | – | 4.4 µM | – | – | 2.9 ×10⁻⁶ cm/s | –
27 | COC(c1cc(Cl)c2c(c1Cl)C(=O)N(Cc1c(C)cc(C)[nH]c1=O)CC2)C1CS(=O)(=O)C1 (stereo in doubt; (+)-19a) | – | – | – | – | 161 µM (≈ 80.4 µg/mL) | 5.3 ×10⁻⁶ cm/s | – | 0.024 µM | 52.5 µL/min/mg | – | – | –
28 | COc1cc(C)[nH]c(=O)c1CN1CCc2c(Cl)cc([C@H](O)C3COC3)c(Cl)c2C1=O | 0.099 µM | 0.0015 µM | 0.108 µM | < 8 µL/min/mg | 234 µM (≈ 106 µg/mL) | 0.7 ×10⁻⁶ cm/s | 1.4 | – | – | – | – | –
29 | COC(c1cc(Cl)c2c(c1Cl)C(=O)N(Cc1c(C)cc(C)[nH]c1=O)CC2)C1CS(=O)(=O)C1 (single isomer, unassigned) | – | – | – | – | – | – | – | 4.83 µM | 23 µL/min/mg | 159 µM | 6.1 ×10⁻⁶ cm/s | –
30 | COc1cc(C)[nH]c(=O)c1CN1CCc2c(Cl)cc([C@@H](O)C3COC3)c(Cl)c2C1=O | > 32 µM | 1.5 µM | 10.6 µM | < 7 µL/min/mg | 582 µM (≈ 264 µg/mL) | 1.2 ×10⁻⁶ cm/s | 1.3 | – | – | – | – | –
